Results reported in ChEMBL document CHEMBL3232844, “Synthesis and structure activity relationships of schweinfurthin indoles” (2014).

Key:
Format in all cases: functional
MDA-MB-231 = test: Cytotoxicity against human MDA-MB-231 cells
How it was run: (§1)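 Tested in a 60-cell-line human tumor panel screen; the read-out is growth inhibition, reported as GI50 for each cell line.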

NCI-H460 = test: Cytotoxicity against human NCI-H460 cells; how it was run: as §1
SK-MEL-2 = test: Cytotoxicity against human SK-MEL-2 cells; how it was run: as §1
[1] = Cytotoxicity against human UACC257 cells
How it was run: (§2)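 Cell line run as part of the 60-cell-line screening panel; growth inhibition was reported as a GI50 for each line.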

M14 = test: Cytotoxicity against human M14 cells; how it was run: as §1
CAKI-1 = test: Cytotoxicity against human Caki1 cells; how it was run: as §1
IGROV-1 = test: Cytotoxicity against human IGROV1 cells; how it was run: as §1
[2] = Cytotoxicity against human NCI-ADR-RES cells; how it was run: as §1
MOLT-4 = test: Cytotoxicity against human MOLT4 cells; how it was run: as §1
MDA-MB-435 = test: Cytotoxicity against human MDA-MB-435 cells; how it was run: as §1
RXF 393 = test: Cytotoxicity against human RXF393 cells; how it was run: as §1
SNB-75 = test: Cytotoxicity against human SNB75 cells; how it was run: as §2
CCRF-CEM = test: Cytotoxicity against human CCRF-CEM cells
ACHN = test: Cytotoxicity against human ACHN cells; how it was run: as §1
[3] = Cytotoxicity against human HCT15 cells; how it was run: as §1
MCF7 = test: Cytotoxicity against human MCF7 cells; how it was run: as §1
HL-60(TB) = test: Cytotoxicity against human HL-60(TB) cells
How it was run: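 Tested within the NCI 60-cell-line screen, with GI50 as the read-out. Values are the average of two independent experiments. The lowest concentration tested was 10 nM.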

A498 = test: Cytotoxicity against human A498 cells; how it was run: as §1
SF-539 = test: Cytotoxicity against human SF539 cells; how it was run: as §1
[4] = Cytotoxicity against human EKVX cells; how it was run: as §1
HCT-116 = test: Cytotoxicity against human HCT116 cells; how it was run: as §1
SK-OV-3 = test: Cytotoxicity against human SKOV3 cells; how it was run: as §1
[5] = read-out: pLC50 (the source's name) (converted)

In the case of `COc1cc(/C=C/c2cc(O)c3cc(CC=C(C)C)[nH]c3c2)cc2c1O[C@]1(C)CC[C@@H](O)C(C)(C)[C@H]1C2`, the LC50 (MDA-MB-231) is reported as > 100 µM, the TGI (MDA-MB-231; read-out: pTGI (converted)) is reported as 63.1 µM and the GI50 (NCI-H460) is reported as 3.31 µM. The CC50 (NCI-H460; [5]) was > 100 µM, the TGI (NCI-H460; read-out: pTGI (converted)) was > 100 µM and the GI50 (SK-MEL-2) was 1.95 µM. For the same compound, the CC50 (SK-MEL-2; [5]) was > 100 µM, the TGI (SK-MEL-2; read-out: pTGI (converted)) was > 100 µM and the GI50 ([1]; UACC-257) was 12 µM. The CC50 ([1]; UACC-257, read-out: pLC50 (the source's name) (converted)) was > 100 µM, the TGI ([1]; UACC-257, read-out: pTGI (converted)) was 81.3 µM and the GI50 (M14) was 1.66 µM. It also gave a CC50 (M14; [5]) of 63.1 µM, a TGI (M14; read-out: pTGI (converted)) of 9.33 µM and a GI50 (CAKI-1) of 4.07 µM. For the same compound, the LC50 (CAKI-1) was > 100 µM, the TGI (CAKI-1; read-out: pTGI (converted)) was 93.3 µM and the GI50 (IGROV-1) was 5.01 µM. For the same compound, the CC50 (IGROV-1; [5]) was > 100 µM, the TGI (IGROV-1; read-out: pTGI (converted)) was > 100 µM and the GI50 [2] was 64.6 µM. The CC50 [2, 5] was > 100 µM, the TGI ([2]; read-out: pTGI (converted)) was > 100 µM and the GI50 (MOLT-4) was 0.813 µM. The CC50 (MOLT-4; [5]) was > 100 µM, the TGI (MOLT-4; read-out: pTGI (converted)) was > 100 µM and the GI50 (MDA-MB-435) was 3.8 µM. The CC50 (MDA-MB-435; [5]) was > 100 µM, the TGI (MDA-MB-435; read-out: pTGI (converted)) was > 100 µM and the GI50 (RXF 393) was 0.0832 µM. The LC50 (RXF 393) was 11.2 µM, the TGI (RXF 393; read-out: pTGI (converted)) was 0.447 µM and the GI50 (SNB-75) was 0.49 µM. For the same compound, the CC50 (SNB-75; [5]) was > 100 µM, the TGI (SNB-75; read-out: pTGI (converted)) was > 100 µM and the GI50 (CCRF-CEM) was 0.741 µM. For the same compound, the CC50 (CCRF-CEM; [5]) was > 100 µM, the TGI (CCRF-CEM; read-out: pTGI (converted)) was > 100 µM and the GI50 (ACHN) was 7.08 µM. The LC50 (concentration killing 50% of cells) (ACHN) was > 100 µM, the TGI (ACHN; read-out: pTGI (converted)) was > 100 µM and the GI50 ([3]; HCT-15) was 1.45 µM. The CC50 ([3]; HCT-15, read-out: pLC50 (the source's name) (converted)) was > 100 µM, the TGI ([3]; HCT-15, read-out: pTGI (converted)) was 17.4 µM and the GI50 (MCF7) was 2.45 µM. For the same compound, the LC50 (MCF7) was > 100 µM, the TGI (MCF7; read-out: pTGI (converted)) was 50.1 µM and the GI50 (HL-60(TB)) was 18.6 µM. For the same compound, the CC50 (HL-60(TB); [5]) was > 100 µM, the TGI (HL-60(TB); read-out: pTGI (converted)) was > 100 µM and the GI50 (A498) was 1.02 µM. For the same compound, the CC50 (A498; [5]) was > 100 µM, the TGI (A498; read-out: pTGI (converted)) was 22.9 µM and the GI50 (SF-539) was 0.324 µM. For the same compound, the CC50 (SF-539; [5]) was 83.2 µM, the TGI (SF-539; read-out: pTGI (converted)) was 2.75 µM and the GI50 [4] was 4.79 µM. For the same compound, the CC50 [4, 5] was > 100 µM, the TGI ([4]; read-out: pTGI (converted)) was > 100 µM and the GI50 (HCT-116) was 2.34 µM. The CC50 (HCT-116; [5]) was > 100 µM, the TGI (HCT-116; read-out: pTGI (converted)) was > 100 µM and the GI50 (SK-OV-3) was 3.39 µM. For the same compound, the LC50 (SK-OV-3) was > 100 µM and the TGI (SK-OV-3; read-out: pTGI (converted)) was > 100 µM.
